Data: ChEMBL document CHEMBL1649212, “AI-2/LuxS is involved in increased biofilm formation by Streptococcus intermedius in the presence of antibiotics” (2009)
Activity calls are given as the source filed them. The rule behind the calls is not given here.

Tests used:
[1] = system: Streptococcus intermedius; experiment: Antimicrobial activity against Streptococcus intermedius NCTC 11324 assessed as biofilm formation at 0.05 to 0.10 ug/ml; type: functional, organism-based
Outline: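 Wild-type NCTC 11324 was grown overnight in TSB and inoculated into TSB with ampicillin (0.02 to 0.10 μg/ml), ciprofloxacin (0.10 to 0.28 μg/ml) or tetracycline (0.05 to 0.30 μg/ml), added at time zero. Wells held plastic coverslips and were incubated 12 h at 37°C in 5% CO2 aerobic air. Biofilm was measured as described previously. Experiments were done three times in three parallels.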

[2] = system: Streptococcus intermedius; experiment: Antimicrobial activity against Streptococcus intermedius NCTC 11324 biofilm assessed as biofilm bacterial count at 0.10 ug/ml (Rvb =402.9 +/- 26.88 10^5 CFU/ml); type: functional
[3] = system: Streptococcus intermedius; experiment: Antimicrobial activity against Streptococcus intermedius NCTC 11324 biofilm assessed as biofilm bacterial count at 0.05 ug/ml (Rvb =402.9 +/- 26.88 10^5 CFU/ml); type: functional
[4] = system: Streptococcus intermedius; experiment: Antimicrobial activity against Streptococcus intermedius NCTC 11324 biofilm assessed as biofilm bacterial count at 0.07 ug/ml (Rvb =402.9 +/- 26.88 10^5 CFU/ml); type: functional
[5] = system: Streptococcus intermedius; experiment: Antimicrobial activity against Streptococcus intermedius SI006 biofilm harboring luxS mutant gene assessed as biofilm bacterial count at 0.10 ug/ml (Rvb =310.8 +/- 17.10 10^5 CFU/ml); type: functional
[6] = system: Streptococcus intermedius; experiment: Antimicrobial activity against Streptococcus intermedius SI006 biofilm harboring luxS mutant gene assessed as biofilm bacterial count at 0.05 ug/ml (Rvb =310.8 +/- 17.10 10^5 CFU/ml); type: functional
[7] = system: Streptococcus intermedius; experiment: Antimicrobial activity against Streptococcus intermedius SI006 biofilm harboring luxS mutant gene assessed as biofilm bacterial count at 0.07 ug/ml (Rvb =310.8 +/- 17.10 10^5 CFU/ml); type: functional
[8] = system: Streptococcus intermedius; experiment: Antimicrobial activity against Streptococcus intermedius SI006 biofilm harboring luxS mutant gene assessed as biofilm bacterial count at 0.10 ug/ml in presence of 0.8 nM autoinducer 4,5-dihydroxy-2,3-pentanedione (Rvb =413.7 +/- 24.47 10^5 CFU/ml); type: functional
[9] = system: Streptococcus intermedius; experiment: Antimicrobial activity against Streptococcus intermedius SI006 biofilm harboring luxS mutant gene assessed as biofilm bacterial count at 0.05 ug/ml in presence of 0.8 nM autoinducer 4,5-dihydroxy-2,3-pentanedione (Rvb =413.7 +/- 24.47 10^5 CFU/ml); type: functional
[10] = system: Streptococcus intermedius; experiment: Antimicrobial activity against Streptococcus intermedius SI006 biofilm harboring luxS mutant gene assessed as biofilm bacterial count at 0.07 ug/ml in presence of 0.8 nM autoinducer 4,5-dihydroxy-2,3-pentanedione (Rvb =413.7 +/- 24.47 10^5 CFU/ml); type: functional
[11] = system: Streptococcus intermedius; experiment: Antimicrobial activity against Streptococcus intermedius SI006 planktonic cells harboring luxS mutant gene assessed as bacterial count at 0.15 ug/ml in presence of 0.8 nM autoinducer 4,5-dihydroxy-2,3-pentanedione (Rvb =790.8 +/- 90.09 10^8 CFU/ml); type: functional
[12] = system: Streptococcus intermedius; experiment: Antimicrobial activity against Streptococcus intermedius NCTC 11324 assessed as growth inhibition at 0.7 ug/ml; type: functional
Outline: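 Broth microdilution MIC in ultra-low-binding 96-well plates, inoculum ≈4 × 10^5. Growth was read at 595 nm, and the MIC was taken as the lowest antibiotic concentration inhibiting growth.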

[13] = system: Streptococcus intermedius; experiment: Antimicrobial activity against Streptococcus intermedius NCTC 11324 planktonic cells assessed as bacterial count at 0.08 ug/ml (Rvb =791.7 +/- 44.10 10^8 CFU/ml); type: functional
Outline: (§1)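 Planktonic wild-type cells were inoculated at ≈4 × 10^5 CFU/ml in TSB in ultra-low-binding plates. Media were without or with ampicillin (0.02 to 0.14 μg/ml), ciprofloxacin (0.10 to 0.35 μg/ml) or tetracycline (0.03 to 0.20 μg/ml). After 12 h at 37°C in 5% CO2 aerobic air, CFU were counted, run in parallel with the BacTiter-Glo ATP assay. Experiments were done three times in two parallels.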

[14] = system: Streptococcus intermedius; experiment: Antimicrobial activity against Streptococcus intermedius NCTC 11324 planktonic cells assessed as bacterial count at 0.10 ug/ml (Rvb =791.7 +/- 44.10 10^8 CFU/ml); type: functional; outline: as §1
[15] = system: Streptococcus intermedius; experiment: Antimicrobial activity against Streptococcus intermedius NCTC 11324 planktonic cells assessed as bacterial count at 0.12 ug/ml (Rvb =791.7 +/- 44.10 10^8 CFU/ml); type: functional; outline: as §1
[16] = system: Streptococcus intermedius; experiment: Antimicrobial activity against Streptococcus intermedius SI006 planktonic cells harboring luxS mutant gene assessed as bacterial count at 0.08 ug/ml (Rvb =757.5 +/- 80.14 10^8 CFU/ml); type: functional
[17] = system: Streptococcus intermedius; experiment: Antimicrobial activity against Streptococcus intermedius SI006 planktonic cells harboring luxS mutant gene assessed as bacterial count at 0.10 ug/ml (Rvb =757.5 +/- 80.14 10^8 CFU/ml); type: functional
[18] = system: Streptococcus intermedius; experiment: Antimicrobial activity against Streptococcus intermedius SI006 planktonic cells harboring luxS mutant gene assessed as bacterial count at 0.12 ug/ml (Rvb =757.5 +/- 80.14 10^8 CFU/ml); type: functional
[19] = system: Streptococcus intermedius; experiment: Antimicrobial activity against Streptococcus intermedius SI006 planktonic cells harboring luxS mutant gene assessed as bacterial count at 0.08 ug/ml in presence of 0.8 nM autoinducer 4,5-dihydroxy-2,3-pentanedione (Rvb =790.8 +/- 90.09 10^8 CFU/ml); type: functional
[20] = system: Streptococcus intermedius; experiment: Antimicrobial activity against Streptococcus intermedius SI006 planktonic cells harboring luxS mutant gene assessed as bacterial count at 0.10 ug/ml in presence of 0.8 nM autoinducer 4,5-dihydroxy-2,3-pentanedione (Rvb =790.8 +/- 90.09 10^8 CFU/ml); type: functional
[21] = system: Streptococcus intermedius; experiment: Antimicrobial activity against Streptococcus intermedius SI006 planktonic cells harboring luxS mutant gene assessed as bacterial count at 0.12 ug/ml in presence of 0.8 nM autoinducer 4,5-dihydroxy-2,3-pentanedione (Rvb =790.8 +/- 90.09 10^8 CFU/ml); type: functional
[22] = system: Streptococcus intermedius; experiment: Antimicrobial activity against Streptococcus intermedius NCTC 11324 planktonic cells assessed as bacterial count at 0.15 ug/ml (Rvb =791.7 +/- 44.10 10^8 CFU/ml); type: functional; outline: as §1
[23] = system: Streptococcus intermedius; experiment: Antimicrobial activity against Streptococcus intermedius SI006 planktonic cells harboring luxS mutant gene assessed as bacterial count at 0.15 ug/ml (Rvb =757.5 +/- 80.14 10^8 CFU/ml); type: functional

## CN(C)[C@@H]1C(O)=C(C(N)=O)C(=O)[C@@]2(O)C(O)=C3C(=O)c4c(O)cccc4[C@@](C)(O)[C@H]3C[C@@H]12 [TETRACYCLINE]
[1]
  Activity: inactive
[2]
  CFU: 610.5 ×10⁵ /ml
[3]
  CFU: 779.2 ×10⁵ /ml
[4]
  CFU: 637.1 ×10⁵ /ml
[5]
  CFU: 108.8 ×10⁵ /ml
[6]
  CFU: 333 ×10⁵ /ml
[7]
  CFU: 253.1 ×10⁵ /ml
[8]
  CFU: 486.2 ×10⁵ /ml
[9]
  CFU: 333 ×10⁵ /ml
[10]
  CFU: 253.1 ×10⁵ /ml
[11]
  CFU: 10.1 ×10⁸ /ml
[12]
  Activity: 0.7 µg/mL
[13]
  CFU: 61.9 ×10⁸ /ml
[14]
  CFU: 44.5 ×10⁸ /ml
[15]
  CFU: 32 ×10⁸ /ml
[16]
  CFU: 11.2 ×10⁸ /ml
[17]
  CFU: 5.7 ×10⁸ /ml
[18]
  CFU: 3 ×10⁸ /ml
[19]
  CFU: 38.4 ×10⁸ /ml
[20]
  CFU: 25.2 ×10⁸ /ml
[21]
  CFU: 16.3 ×10⁸ /ml
[22]
  CFU: 24.2 ×10⁸ /ml
[23]
  CFU: 2 ×10⁸ /ml
